# Assay outcomes from PubChem BioAssay.
# INS promoter inh – TRM-6 insulin promoter activity inhibition; TRM-6 cells (human fetal islet line), insulin promoter-eGFP reporter, imaging; reporter expression induced with tamoxifen; inhibition, % at 2 µM; 130,000 tested, 0.9% active;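 active means inhibition above the mean plus 3 SD, with well images judged a real hit on visual review, cut at about 60% in these data, passing the limit was not always enough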
# Efa HMGR inh – E. faecalis class II HMG-CoA reductase inhibition. AID 1066. purified E. faecalis HMGR, NADPH absorbance 340 nm kinetic. 190,000 tested, 0.41% active. inhibition, % at 10 µM;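 active means inhibition above a set limit, the median over all tested compounds plus 3 SD, cut at about 9.5% in these data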;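 further: enzyme runs in reverse so mevalonate oxidation gives rising NADPH absorbance; 0% = complete reaction with DMSO and 100% = background rate lacking mevalonate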
# Yeast lifespan up – extends the lifespan of yeast; S. cerevisiae growth with nicotinamide, OD615; deaD strain in restrictive glucose medium; inhibition of the nicotinamide effect, % at 10 µM; 130,000 tested, 0.68% active;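 active means inhibition above a set limit, placed 3 SD over the median of all compounds, cut at about 26% in these data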;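 further: 0% = nicotinamide-treated wells and 100% = cells grown without nicotinamide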
#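 Material: Modified budding yeast, DeaD strain | Medium: Restrictive glucose medium | Probe or stimulus: 1.5 mM nicotinamide | Dosing: Single dose 10 µM compound, 0.25% DMSO | Times: 48 h at 30 °C | Technique: OD615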
# BB579 growth dn – chemicals that inhibit yeast BB579 growth in restrictive medium (lifespan-shortening candidates); S. cerevisiae BB579 growth, OD615, 48 h; inhibition, % at 10 µM; 140,000 tested, 0.51% active; AID 804;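 active means inhibition above a set limit, 3 SD over the mean compound inhibition, cut at about 44% in these data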
#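 Detection: OD615 turbidity measurement; Material: Saccharomyces cerevisiae DeaD strain BB579, replicative lifespan model yeast; Timing: 48 h exposure, 30 °C; Doses: single 10 µM dose; Medium: CSMM-D restrictive synthetic medium containing dextrose (glucose); Controls: amphotericin B at 10 µg/mL as positive control.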
# RAM inhibit – blocks the yeast RAM network; S. cerevisiae dse1pr::URA3 reporter, 5-FOA growth OD615, 2 d; analog-sensitive cbk1-as2 kinase mutant strain; 190,000 tested, 1.8% active; inhibition, % at 50 µM;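 active means inhibition above a set limit, 3 SD over mean compound inhibition, cut at about 8.4% in these data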;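 further: 0% = DMSO-only wells with no growth and 100% = 10 µM 1-NA-PP1 full growth; inhibition rescues growth on 5-FOA so higher OD means more RAM inhibition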
# RAM efflux-def – RAM network inhibition, efflux-deficient strain | max inhibition, % | 1,200 tested, under 10 active | shares compounds with RAM inhibit | S. cerevisiae efflux-deficient reporter strain, 5-FOA growth OD615, 2 days; call rule not given here;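 further: plate controls were vehicle for no effect and reference inhibitor for full effect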
# The depositor's hits bear a star; / = not tested or not shown. Compounds with a hit are over-represented: about 3.7% of the library has one in this group of screens.
SMILES,INS promoter inh,Efa HMGR inh,Yeast lifespan up,BB579 growth dn,RAM inhibit,RAM efflux-def
O=C(CN(c1ccc(F)cc1)S(=O)(=O)c1ccc2c(c1)OCCO2)Nc1ccccc1,42,-3,-13,-13,3,/
Cc1ccc(C(C2=C(O)CC(C)(C)CC2=O)C2C(=O)CC(C)(C)CC2=O)s1 (stereo not given),/,-3,25,12,-1,/
CCOC(=O)CSc1nc2ccccc2c(=O)n1C1CCCC1,33,1,-5,-8,13*,2
COc1cccc(CN(Cc2ccccc2F)S(=O)(=O)c2ccc(S(=O)(=O)NCc3ccccc3)cc2)c1,/,-2,12,-40,18*,4
CC(C)(C)NC(=O)c1ccc(NC(=O)CSc2ccccc2)cc1,/,0,/,/,22*,2
CC(C)c1ccc(CNc2cc(N3CCCC3)ccc2[N+](=O)[O-])cc1,-3,-5,-1,-30,19*,5
COc1ccccc1C/C(N)=N/OC(=O)c1ccco1,/,-3,/,/,0,/
O=C(Nc1ccccc1C(=O)NCc1ccccc1)c1ccccc1Br,0,3,-11,-17,1,/
COc1ccc(-c2nc3ccccc3c(=O)n2CCOc2cc(C)ccc2C)cc1,38,-2,5,-54,14*,5
CNCc1ccccc1OCc1ccc(F)cc1,/,-4,/,/,1,/
O=C(OCC#CCSc1nnc(-c2cccc3ccccc23)o1)c1ccco1,31,-5,-17,-44,17*,2
CCc1ccc(CN(C)C(=O)CCc2nnc(CCc3cccc(OC)c3)o2)nc1,10,-6,/,/,0,/
O=C(Cn1cnc2ccccc2c1=O)NCc1cccs1,-35,-2,/,/,2,/
CCSc1nnc(NC(=O)COc2ccc(Cl)cc2)s1,-22,-2,/,/,2,/
COc1ccc(/C=N/NC(=O)c2cccc(O)c2)cc1Cn1nc(C)c([N+](=O)[O-])c1C,/,0,/,/,2,/
Cc1ccc(CNC(=O)C(=O)NCC2OCCN2C(=O)c2ccc3c(c2)OCO3)cc1 (stereo not given),/,-2,/,/,2,/
COc1ccccc1NC(=S)NCCSc1ccc(C)cc1,/,-9,-6,-27,3,/
CCCc1nc2ccc(NC(=O)NCCC(=O)OCC)cc2c(=O)n1Cc1ccc(Cl)cc1,-54,-3,/,5,2,/
COCCNC(=O)C(c1ccc(F)cc1)N(C(=O)CCC(=O)Nc1nccs1)c1ccc(C)cc1 (stereo not given),/,-3,/,/,12*,2
CC(C)SCCCCOc1ccc2ccccc2c1,/,0,-13,-58,12*,3
COc1ccccc1OCC(=O)Nc1ccc(-c2nnc(-c3ccco3)o2)cc1,-56,-7,/,/,12*,2
COc1ccc(NC(=O)COC(=O)CCNS(=O)(=O)c2ccccc2)cc1OC,/,7,/,/,1,/
COc1ccccc1NC(=O)Cn1cc(C(=O)c2ccco2)c2ccccc21,/,-12,/,/,1,/
CSC1=N/C(=C\c2cccnc2)C(=O)N1c1ccccc1,/,2,-8,-25,-1,/
CCOC(=O)c1cc(C)sc1NC(=O)C(c1ccccc1)c1ccccc1,-50,-2,15,-28,16*,5
SMILES,INS promoter inh,Efa HMGR inh,Yeast lifespan up,BB579 growth dn,RAM inhibit,RAM efflux-def
CCOc1cc(C2NN=C(c3ccccc3)S2)ccc1OCc1ccc(F)cc1 (stereo not given),19,0,-4,-32,12*,3
Clc1ccccc1CSc1nnc(-c2ccncc2)o1,-3,-10,-20,10,0,/
O=C(CN1CCc2ccccc21)NC(=O)NCc1ccccc1,39,-10,/,/,0,/
COc1ccc(NC(=O)N2CCN(c3nc(-c4cccc(OC)c4)cs3)CC2)cc1,43,-1,-9,-33,4,/
O/N=C/c1cc(Br)ccc1OCc1cccc(F)c1,23,-1,-7,-22,12*,2
Cc1cc(C)cc(NC(=S)NCCSc2ccc(Cl)cc2)c1,-9,-4,-5,1,13*,7
Cc1ccc(S(=O)(=O)N2CCC(=O)N(C(COCc3cccc(Cl)c3)Cc3ccccc3)CC2)cc1 (stereo not given),-25,-2,12,-38,15*,4
O=C(NCCn1cc(SCc2ccc(F)cc2)c2ccccc21)c1ccccc1F,-10,-2,7,-32,13*,4
CN1C(=O)/C(=C/c2ccccc2OCc2cccc(F)c2)NC1=S,30,2,-10,-81,11*,2
Cc1ccc(S(=O)(=O)CC(=O)Nc2ccc(S(=O)(=O)Nc3onc(C)c3C)cc2)cc1,-8,-3,-2,-2,1,/
Cc1ccc(-n2ncc3c(=O)[nH]c(SCC(=O)N4CCCc5ccccc54)nc32)cc1,-25,-1,4,-47,12*,3
O=C(/C=C/c1ccc(-c2ccccc2[N+](=O)[O-])o1)c1ccc(Br)cc1,4,-4,-2,-20,12*,3
Cc1ccc(C(=O)NCC(=O)OC(C)C(=O)Nc2ccc(N(C)C)cc2)cc1C (stereo not given),/,-2,/,/,0,/
Cc1nc2ccccc2c2c1C(=O)N(C(C)C)C2=O,15,6,-10,-61,1,/
Cc1[nH]n(-c2ccccc2)c(=O)c1N=Nc1ccccc1,-33,-2,/,/,13*,2
CC(C)N(Cc1nc(-c2ccc(Cl)cc2)no1)C(=O)/C=C/c1ccccc1,/,3,-2,-60,12*,2
CCN(CC)S(=O)(=O)c1cccc(C(=O)OCC(=O)c2ccc3c(c2)OCCO3)c1,-31,0,7,-49,14*,5
CC(=O)c1c(C)n(C)c2ccc(OC(=O)c3ccc([N+](=O)[O-])cc3)cc12,/,-1,/,/,5,/
Cc1sc2nc(SCC(=O)NCc3ccco3)[nH]c(=O)c2c1C,0,-1,-2,-15,5,/
CCCCn1c(-c2cccs2)nc2nc3ccccc3nc21,6,-4,-8,-19,12*,4
CC1=C(C(=O)Nc2ccc(C)cc2C)C(c2ccc(Cl)cc2)n2nc(C(=O)OC(C)C)nc2N1 (stereo not given),20,0,0,-50,3,/
CCOCCCNC(=O)c1cc(=O)n(Cc2cccc(C)c2)c2ccccc12,-25,-5,/,/,12*,1
C/C(=N\NC(=O)Cn1ccc(C(F)(F)F)n1)c1ccco1,50,-8,/,/,2,/
COc1ccc(OC)c([C@@H]2OCCC=C[C@H]2C)c1,19,2,2,-48,1,/
CC(c1ccc(F)cc1)n1c(Cn2ncc3ccccc3c2=O)n[nH]c1=S (stereo not given),4,6,/,/,2,/
Cc1ccc(S(=O)(=O)c2c(C)cc(C)nc2Oc2cccc(C(F)(F)F)c2)cc1,/,2,-8,-49,14*,3
